Activity calls are given as the source filed them. No cut-off for these calls is given here.
How the values were obtained:
[1] = tested on: 3T3-L1; experiment: Increase in PPARgamma gene expression in mouse 3T3L1 cells at 10 uM incubated for 24 hrs by RT-PCR method; assay type: functional
[2] = tested on: Rattus norvegicus; experiment: Antidiabetic activity in Wistar rat model of streptozotocin-induced diabetes assessed as reduction in plasma glucose level at 36 mg/kg, po and dosage repeated for 15 days by GOD-POD method; assay type: functional, organism-based; set-up: dose 36 mg/kg
[3] = tested on: Rattus norvegicus; experiment: Effect on body weight in Wistar rat model of streptozotocin-induced diabetes at 36 mg/kg, po measured over 15 days; assay type: ADME, organism-based; set-up: dose 36 mg/kg, route oral; details: in vivo, 360 h
[4] = tested on: Rattus norvegicus; experiment: Antidiabetic activity in overnight fasted Wistar rat assessed as reduction in plasma glucose level at 36 mg/kg, po by oral glucose tolerance test; assay type: functional, organism-based; set-up: dose 36 mg/kg
Procedure, shortened: (§1)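 Normal Wistar rats were given a glucose load by the oral glucose tolerance method, and plasma glucose rise was followed after oral test dosing. Glibenclamide was the reference drug. Data are mean ± SEM of six observations versus control, analysed by one-way ANOVA with Dunnett test (p < 0.05, p < 0.01).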

[5] = biological target: Peroxisome proliferator-activated receptor gamma (Mus musculus) (UniProt P37238); experiment: Transactivation of PPARgamma (mouse) expressed in 3T3-L1 cells incubated for 24 hrs by luciferase reporter gene assay relative to rosiglitazone
[6] = tested on: Rattus norvegicus; experiment: Antidiabetic activity in overnight fasted Wistar rat assessed as reduction in plasma glucose level at 30 mg/kg, po by oral glucose tolerance test; assay type: functional, organism-based; set-up: dose 30 mg/kg; procedure, shortened: as §1
[7] = tested on: Rattus norvegicus; experiment: Effect on body weight in Wistar rat model of streptozotocin-induced diabetes at 30 mg/kg, po measured over 15 days; assay type: ADME, organism-based; set-up: dose 30 mg/kg, route oral; details: in vivo, 360 h
[8] = tested on: Rattus norvegicus; experiment: Antidiabetic activity in Wistar rat model of streptozotocin-induced diabetes assessed as reduction in plasma glucose level at 30 mg/kg, po and dosage repeated for 15 days by GOD-POD method; assay type: functional, organism-based; set-up: dose 30 mg/kg
[9] = tested on: Rattus norvegicus; experiment: Increase in body weight in Wistar rat model of streptozotocin-induced diabetes at 30 mg/kg, po measured over 15 days; assay type: ADME, organism-based; set-up: dose 30 mg/kg, route oral; details: in vivo, 360 h

Sequence of Peroxisome proliferator-activated receptor gamma (Mus musculus) (P37238 whole entry, looked up): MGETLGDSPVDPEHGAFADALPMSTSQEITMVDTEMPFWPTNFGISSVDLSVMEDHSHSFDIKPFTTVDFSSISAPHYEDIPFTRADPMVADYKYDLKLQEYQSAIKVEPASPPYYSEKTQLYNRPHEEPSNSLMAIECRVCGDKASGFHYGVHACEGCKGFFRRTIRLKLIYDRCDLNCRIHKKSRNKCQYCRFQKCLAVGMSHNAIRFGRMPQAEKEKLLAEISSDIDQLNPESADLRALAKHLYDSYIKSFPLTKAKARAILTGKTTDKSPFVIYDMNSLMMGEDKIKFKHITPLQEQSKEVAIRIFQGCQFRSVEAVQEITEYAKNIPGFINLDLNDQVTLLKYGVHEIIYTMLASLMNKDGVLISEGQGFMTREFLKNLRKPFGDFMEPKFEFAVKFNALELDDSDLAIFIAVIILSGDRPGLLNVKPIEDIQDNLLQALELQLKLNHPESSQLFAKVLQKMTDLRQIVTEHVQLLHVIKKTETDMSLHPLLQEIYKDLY

| Compound | fold change (FC) [1] | inhibition [2] | Activity [3] | inhibition [4] | Activity [5] | inhibition [6] | Activity [7] | inhibition [8] | Activity [9] |
| --- | --- | --- | --- | --- | --- | --- | --- | --- | --- |
| CN(CCOc1ccc(CC2SC(=O)NC2=O)cc1)c1ccccn1 (stereo not drawn) [ROSIGLITAZONE] | 1.5 | Active | Toxic | Active |  |  |  |  |  |
| Cc1ccccc1NC(=O)NS(=O)(=O)c1ccc(N2N=C(c3cccs3)CC2c2ccccc2)cc1 (stereo not drawn) | 0.95 |  |  |  | inactive | Active | Non-toxic | Active |  |
| O=C(NCc1ccccc1)NS(=O)(=O)c1ccc(N2N=C(c3cccs3)CC2c2cccs2)cc1 (stereo not drawn) |  |  |  |  | inactive | Active | Non-toxic |  |  |
| COc1ccc(NC(=O)NS(=O)(=O)c2ccc(N3N=C(c4cccs4)CC3c3cccs3)cc2)cc1 (stereo not drawn) |  |  |  |  | inactive | Active | Non-toxic | Active |  |
| Cc1ccc(C2CC(c3cccs3)=NN2c2ccc(S(=O)(=O)NC(=O)NCc3ccccc3)cc2)s1 (stereo not drawn) |  |  |  |  | inactive | Active | Non-toxic |  |  |
| O=C(NCc1ccccc1)NS(=O)(=O)c1ccc(N2N=C(c3cccs3)CC2c2ccccc2)cc1 (stereo not drawn) |  |  |  |  | inactive | Active | Non-toxic | Active |  |
| CCCCNC(=O)NS(=O)(=O)c1ccc(N2N=C(c3cccs3)CC2c2ccccc2)cc1 (stereo not drawn) |  |  |  |  | inactive | Active |  | Active | Toxic |
| CN(C)c1ccc(C2CC(c3cccs3)=NN2c2ccc(S(=O)(=O)NC(=S)NCc3ccccc3)cc2)cc1 (stereo not drawn) |  |  |  |  | inactive | Active | Non-toxic |  |  |
| COc1ccc(C2CC(c3cccs3)=NN2c2ccc(S(=O)(=O)NC(=O)Nc3ccc(C)cc3)cc2)cc1 (stereo not drawn) |  |  |  |  | inactive | Active | Non-toxic |  |  |
| COc1ccc(NC(=O)NS(=O)(=O)c2ccc(N3N=C(c4cccs4)CC3c3ccccc3)cc2)cc1 (stereo not drawn) |  |  |  |  | inactive | Active | Non-toxic | Active |  |
| CCCCNC(=O)NS(=O)(=O)c1ccc(N2N=C(c3cccs3)CC2c2cccs2)cc1 (stereo not drawn) |  |  |  |  | inactive | Active |  |  | Toxic |
| Cc1ccc(NC(=O)NS(=O)(=O)c2ccc(N3N=C(c4cccs4)CC3c3ccc(N(C)C)cc3)cc2)cc1 (stereo not drawn) |  |  |  |  | inactive | Active | Non-toxic |  |  |
| CN(C)c1ccc(C2CC(c3cccs3)=NN2c2ccc(S(=O)(=O)NC(=O)NCc3ccccc3)cc2)cc1 (stereo not drawn) |  |  |  |  | inactive | Active |  |  | Toxic |
| COc1ccc(Cl)cc1C(=O)NCCc1ccc(S(=O)(=O)NC(=O)NC2CCCCC2)cc1 [GLYBURIDE] | 1 |  |  |  | inactive | Active |  | Active | Toxic |
| Cc1ccc(C2CC(c3cccs3)=NN2c2ccc(S(=O)(=O)NC(=O)Nc3ccccc3C)cc2)s1 (stereo not drawn) |  |  |  |  |  |  | Non-toxic |  |  |
| Cc1ccc(NC(=O)NS(=O)(=O)c2ccc(N3N=C(c4cccs4)CC3c3ccccc3)cc2)cc1 (stereo not drawn) |  |  |  |  | inactive | Active |  | Active |  |
| Cc1ccc(NC(=O)NS(=O)(=O)c2ccc(N3N=C(c4cccs4)CC3c3cccs3)cc2)cc1 (stereo not drawn) |  |  |  |  | inactive | Active | Non-toxic |  |  |
